pIC50: −log10 of the molar value.
The compounds below were run against Glutamate NMDA receptor; Grin1/Grin2b (Rattus norvegicus, UniProt P35439+Q00960) (assay: Inhibition of rat recombinant NR1/NR2B receptor expressed in Xenopus oocytes assessed as inhibition of glutamate and glycine-induced evoked current by two electrode voltage clamp method).
Assay type: cell-based, Oocyte

Chain of Glutamate NMDA receptor; Grin1/Grin2b (Q00960 whole entry, other chains not shown): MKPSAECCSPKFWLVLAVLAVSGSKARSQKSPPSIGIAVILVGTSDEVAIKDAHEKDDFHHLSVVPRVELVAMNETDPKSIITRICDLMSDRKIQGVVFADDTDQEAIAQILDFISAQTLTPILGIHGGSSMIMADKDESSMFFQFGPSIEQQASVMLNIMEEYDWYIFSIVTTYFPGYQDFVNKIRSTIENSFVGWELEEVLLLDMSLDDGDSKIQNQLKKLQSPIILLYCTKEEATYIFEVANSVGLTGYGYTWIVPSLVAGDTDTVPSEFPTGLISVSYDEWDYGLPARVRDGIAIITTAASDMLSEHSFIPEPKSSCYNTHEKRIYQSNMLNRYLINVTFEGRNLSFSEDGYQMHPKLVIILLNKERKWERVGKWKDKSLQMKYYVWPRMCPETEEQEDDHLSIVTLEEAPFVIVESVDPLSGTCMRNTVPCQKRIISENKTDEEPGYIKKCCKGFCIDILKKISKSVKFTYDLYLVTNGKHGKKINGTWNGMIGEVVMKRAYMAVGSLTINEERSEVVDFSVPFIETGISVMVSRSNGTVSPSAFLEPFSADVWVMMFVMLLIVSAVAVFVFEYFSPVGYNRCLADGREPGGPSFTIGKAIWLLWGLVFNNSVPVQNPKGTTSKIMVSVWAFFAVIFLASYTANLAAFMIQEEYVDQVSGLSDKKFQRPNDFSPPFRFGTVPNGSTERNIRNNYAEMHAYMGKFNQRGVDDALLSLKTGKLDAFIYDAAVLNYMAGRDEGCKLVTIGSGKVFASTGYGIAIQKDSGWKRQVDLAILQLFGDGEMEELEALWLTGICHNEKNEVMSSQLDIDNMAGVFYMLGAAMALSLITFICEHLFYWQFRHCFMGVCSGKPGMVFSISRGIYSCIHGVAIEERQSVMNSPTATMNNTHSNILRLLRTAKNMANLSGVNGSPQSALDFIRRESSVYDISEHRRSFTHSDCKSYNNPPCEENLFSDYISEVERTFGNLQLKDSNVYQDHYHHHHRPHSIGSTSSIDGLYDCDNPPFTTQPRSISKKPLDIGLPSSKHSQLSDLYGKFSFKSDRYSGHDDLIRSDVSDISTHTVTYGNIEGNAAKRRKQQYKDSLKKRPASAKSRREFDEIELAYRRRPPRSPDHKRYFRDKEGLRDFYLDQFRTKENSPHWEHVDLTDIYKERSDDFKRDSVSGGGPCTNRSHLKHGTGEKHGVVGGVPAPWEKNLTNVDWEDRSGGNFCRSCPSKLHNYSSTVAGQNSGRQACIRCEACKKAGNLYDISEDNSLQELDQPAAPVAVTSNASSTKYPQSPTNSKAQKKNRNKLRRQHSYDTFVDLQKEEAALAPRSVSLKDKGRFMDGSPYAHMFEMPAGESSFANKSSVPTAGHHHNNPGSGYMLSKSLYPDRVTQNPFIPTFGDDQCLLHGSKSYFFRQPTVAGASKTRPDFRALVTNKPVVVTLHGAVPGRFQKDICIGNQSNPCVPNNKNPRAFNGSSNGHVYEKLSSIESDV

| Structure (SMILES) | pIC50 |
| --- | --- |
| COc1cccc(CN(CCc2ccc(Cl)c(Cl)c2)C[C@H](O)COc2ccc(NS(C)(=O)=O)cc2)c1OC | 5.55 |
| CS(=O)(=O)Nc1cccc(OC[C@@H](O)CNCCc2ccc(Cl)c(Cl)c2)c1 | 6.28 |
| C[C@H](NC[C@H](O)COc1ccc(NS(C)(=O)=O)cc1)c1cccc2ccccc12 | 5.29 |
| CS(=O)(=O)Nc1ccc(OC[C@@H](O)CN(CCc2ccc(Cl)c(Cl)c2)Cc2ccccc2O)cc1 | 6.18 |
| CS(=O)(=O)Nc1ccc(OC[C@@H](O)CNCCc2ccc(Cl)cc2Cl)cc1 | 5.64 |
| CS(=O)(=O)Nc1ccc(OC[C@@H](O)CNCCc2ccc([N+](=O)[O-])cc2)cc1 | 5.94 |
| CS(=O)(=O)Nc1ccc(OC[C@@H](O)CN(CCc2ccc(Cl)c(Cl)c2)Cc2ccccc2[N+](=O)[O-])cc1 | 6.23 |
| CS(=O)(=O)Nc1ccc(OC[C@@H](O)CNCCc2cccc(Cl)c2)cc1 | 6.20 |
| Cc1ccccc1CN(CCc1ccc(Cl)c(Cl)c1)C[C@H](O)COc1ccc(NS(C)(=O)=O)cc1 | 5.24 |
| CS(=O)(=O)Nc1ccc(OC[C@@H](O)CN(CCc2ccc(Cl)c(Cl)c2)Cc2ccccc2)cc1 | 6.75 |
| CS(=O)(=O)Nc1ccc(OC[C@@H](O)CNCCc2ccc(O)c(O)c2)cc1 | < 4.00 |
| CS(=O)(=O)Nc1ccc(OC[C@@H](O)CNCCc2ccccc2O)cc1 | 5.70 |
| CCCN(CCc1ccc(Cl)c(Cl)c1)C[C@H](O)COc1ccc(NS(C)(=O)=O)cc1 | 6.20 |
| Cc1ccc(CN(CCc2ccc(Cl)c(Cl)c2)C[C@H](O)COc2ccc(NS(C)(=O)=O)cc2)cc1 | 5.27 |
| CS(=O)(=O)Nc1ccc(OC[C@@H](O)CNCCc2cccc(F)c2)cc1 | 6.07 |
| CS(=O)(=O)Nc1ccc(OC[C@@H](O)CN(CCc2ccc(Cl)c(Cl)c2)Cc2ccccc2Br)cc1 | 7.42 |
| CS(=O)(=O)Nc1ccc(OC[C@@H](O)CN(CCc2ccc(Cl)c(Cl)c2)Cc2cccnc2)cc1 | 6.56 |
| CS(=O)(=O)Nc1ccc(OC[C@@H](O)CNCCc2ccc(O)cc2)cc1 | 5.14 |
| CS(=O)(=O)Nc1ccc(OC[C@H](O)CN(CCc2ccc(Cl)c(Cl)c2)Cc2ccccc2O)cc1 | 6.36 |
| CCCS(=O)(=O)Nc1ccc(OC[C@@H](O)CNCCc2ccc(Cl)c(Cl)c2)cc1 | 5.21 |
| CS(=O)(=O)Nc1ccc(OC[C@@H](O)CN(CCc2ccc(Cl)c(Cl)c2)Cc2ccccc2Cl)cc1 | 6.32 |
| CS(=O)(=O)Nc1ccc(OC[C@@H](O)CN(CCc2ccc(Cl)c(Cl)c2)Cc2ccccc2F)cc1 | 7.10 |
| CS(=O)(=O)Nc1ccc(OC[C@H](O)CNCCc2ccc(Cl)c(Cl)c2)cc1 | 6.73 |

| Structure (SMILES) | pIC50 |
| --- | --- |
| CS(=O)(=O)Nc1ccc(OC[C@@H](O)CN(CCc2ccccc2)CCc2ccc(Cl)c(Cl)c2)cc1 | 5.45 |
| CS(=O)(=O)Nc1ccc(OC[C@@H](O)CN(CCc2ccc(Cl)c(Cl)c2)Cc2c(F)cccc2F)cc1 | 6.55 |
| CC(=O)Oc1ccccc1CN(CCc1ccc(Cl)c(Cl)c1)C[C@H](O)COc1ccc(NS(C)(=O)=O)cc1 | 6.30 |
| CN(CCc1ccc(Cl)c(Cl)c1)C[C@H](O)COc1ccc(NS(C)(=O)=O)cc1 | 6.89 |
| O=C(Nc1ccc(OC[C@@H](O)CNCCc2ccc(Cl)c(Cl)c2)cc1)C(Cl)Cl | 4.89 |
| CS(=O)(=O)Nc1ccccc1OC[C@@H](O)CNCCc1ccc(Cl)c(Cl)c1 | 4.92 |
| CS(=O)(=O)Nc1ccc(OC[C@@H](O)CNCCc2ccc(F)c(Cl)c2)cc1 | 6.40 |
| CC(C)N(CCc1ccc(Cl)c(Cl)c1)C[C@H](O)COc1ccc(NS(C)(=O)=O)cc1 | 6.22 |
| CN(c1ccc(OC[C@@H](O)CNCCc2ccc(Cl)c(Cl)c2)cc1)S(C)(=O)=O | 5.00 |
| CS(=O)(=O)Nc1ccc(OC[C@@H](O)CN(CCc2ccc(Cl)c(Cl)c2)CC2CCCCC2)cc1 | 5.01 |
| CN(CCc1ccc(Cl)c(Cl)c1)C[C@@H](O)COc1ccc(NS(C)(=O)=O)cc1 | 6.60 |
| CS(=O)(=O)Nc1ccc(OC[C@@H](O)CN(CCc2ccc(Cl)c(Cl)c2)Cc2ccc(O)cc2O)cc1 | 6.84 |
| CCS(=O)(=O)Nc1ccc(OC[C@@H](O)CNCCc2ccc(Cl)c(Cl)c2)cc1 | 6.23 |
| O=C(Nc1ccc(OC[C@@H](O)CNCCc2ccc(Cl)c(Cl)c2)cc1)C(Cl)(Cl)Cl | 4.97 |
| COc1ccccc1CN(CCc1ccc(Cl)c(Cl)c1)C[C@H](O)COc1ccc(NS(C)(=O)=O)cc1 | 5.41 |
| CS(=O)(=O)Nc1ccc(OC[C@H](O)CN(CCO)CCc2ccc(Cl)c(Cl)c2)cc1 | 6.76 |
| CS(=O)(=O)Nc1ccc(OC[C@@H](O)CNCCc2ccc(Cl)c(Cl)c2)c(F)c1 | 7.14 |
| CCCCN(CCc1ccc(Cl)c(Cl)c1)C[C@@H](O)COc1ccc(NS(C)(=O)=O)cc1 | 5.89 |
| O=S(=O)(Nc1ccc(OC[C@@H](O)CNCCc2ccc(Cl)c(Cl)c2)cc1)c1ccccc1 | 5.84 |
| CS(=O)(=O)Nc1ccc(OC[C@@H](O)CN(CCc2ccc(Cl)c(Cl)c2)Cc2ccccc2C(F)(F)F)cc1 | 5.43 |
| CS(=O)(=O)Nc1ccc(OC[C@@H](O)CNCCc2ccc(Cl)c(Cl)c2)cc1F | 6.37 |
| CS(=O)(=O)Nc1ccc(OC[C@@H](O)CNCCc2ccc(Cl)cc2)cc1 | 7.00 |
| CS(=O)(=O)Nc1ccc(OC[C@H](O)CN(CCc2ccc(Cl)c(Cl)c2)Cc2cccc(O)c2)cc1 | 6.39 |

| Structure (SMILES) | pIC50 |
| --- | --- |
| CS(=O)(=O)Nc1ccc(OC[C@@H](O)CNCCc2ccccc2F)cc1 | 6.24 |
| CS(=O)(=O)Nc1ccc(OC[C@@H](O)CNCCc2ccccc2Cl)cc1 | 6.37 |
| CS(=O)(=O)Nc1ccc(OC[C@@H](O)CNCCc2ccc3c(c2)OCO3)cc1 | 6.02 |
| CS(=O)(=O)Nc1ccc(OC[C@@H](O)CN(CCc2ccc(Cl)c(Cl)c2)Cc2c(F)c(F)c(F)c(F)c2F)cc1 | 6.28 |
| CS(=O)(=O)Nc1ccc(OC[C@@H](O)CN(CCc2ccc(Cl)c(Cl)c2)Cc2cccc(F)c2)cc1 | 6.60 |
| CS(=O)(=O)Nc1ccc(OC[C@@H](O)CN(CCc2ccc(Cl)c(Cl)c2)Cc2nccs2)cc1 | 5.45 |
| CS(=O)(=O)Nc1ccc(OC[C@@H](O)CNCCc2cc(O)cc(O)c2)cc1 | < 4.00 |
| CS(=O)(=O)Nc1ccc(OC[C@@H](O)CN(CCc2ccc(Cl)c(Cl)c2)Cc2ccc(O)cc2)cc1 | 6.95 |
| CCCCS(=O)(=O)Nc1ccc(OC[C@@H](O)CNCCc2ccc(Cl)c(Cl)c2)cc1 | 5.17 |
| CS(=O)(=O)Nc1ccc(OC[C@@H](O)CN(CCc2ccc(Cl)c(Cl)c2)Cc2ccc(F)c(F)c2F)cc1 | 7.29 |
| COc1cccc(OC)c1CN(CCc1ccc(Cl)c(Cl)c1)C[C@H](O)COc1ccc(NS(C)(=O)=O)cc1 | 4.92 |
| O=[N+]([O-])c1ccc(OC[C@@H](O)CNCCc2ccc(Cl)c(Cl)c2)cc1 | 5.03 |
| CC(=O)Nc1ccc(OC[C@@H](O)CNCCc2ccc(Cl)c(Cl)c2)cc1 | 5.36 |
| CS(=O)(=O)Nc1ccc(OC[C@@H](O)CN(CCc2ccc(Cl)c(Cl)c2)CCc2ccccc2O)cc1 | 6.12 |
| CS(=O)(=O)Nc1ccc(OC[C@@H](O)CNCCc2ccc(F)cc2)cc1 | 6.13 |
| Cc1cc(OC[C@@H](O)CNCCc2ccc(Cl)c(Cl)c2)ccc1NS(C)(=O)=O | 6.16 |
| CS(=O)(=O)Nc1ccc(OC[C@@H](O)CNCCc2cccc(O)c2)cc1 | 5.35 |
| CS(=O)(=O)Nc1ccc(OC[C@@H](O)CN(CCc2ccc(Cl)c(Cl)c2)Cc2cccc3c2OCO3)cc1 | 5.30 |
| CCCCCN(CCc1ccc(Cl)c(Cl)c1)C[C@H](O)COc1ccc(NS(C)(=O)=O)cc1 | 6.18 |
| CS(=O)(=O)Nc1ccc(OC[C@@H](O)CN(CCc2ccc(Cl)c(Cl)c2)Cc2ccc(F)cc2)cc1 | 6.56 |
| CS(=O)(=O)Nc1ccc(OC[C@@H](O)CN(CCc2ccc(Cl)c(Cl)c2)Cc2cccc(O)c2O)cc1 | 5.74 |

The compounds below were run against T1, Adrenergic receptor alpha-1 (Rattus norvegicus, UniProt P15823+P23944+P43140) (assay: Displacement of [3H]prazosin from alpha1 adrenergic receptor in rat brain).
T1 sequence (P15823 whole entry): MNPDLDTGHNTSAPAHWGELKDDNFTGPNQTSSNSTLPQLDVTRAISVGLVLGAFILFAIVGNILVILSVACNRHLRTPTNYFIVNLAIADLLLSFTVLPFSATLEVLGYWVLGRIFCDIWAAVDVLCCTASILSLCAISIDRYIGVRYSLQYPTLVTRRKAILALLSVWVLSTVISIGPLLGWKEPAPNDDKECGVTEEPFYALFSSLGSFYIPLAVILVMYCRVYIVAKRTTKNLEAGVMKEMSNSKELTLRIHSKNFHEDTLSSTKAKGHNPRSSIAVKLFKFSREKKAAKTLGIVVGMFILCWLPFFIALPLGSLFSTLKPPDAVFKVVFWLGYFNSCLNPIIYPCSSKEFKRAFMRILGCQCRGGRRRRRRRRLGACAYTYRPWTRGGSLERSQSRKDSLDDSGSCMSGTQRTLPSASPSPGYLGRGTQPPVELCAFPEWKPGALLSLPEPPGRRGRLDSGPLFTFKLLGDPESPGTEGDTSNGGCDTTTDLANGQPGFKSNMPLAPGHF
T1 sequence (P23944 whole entry): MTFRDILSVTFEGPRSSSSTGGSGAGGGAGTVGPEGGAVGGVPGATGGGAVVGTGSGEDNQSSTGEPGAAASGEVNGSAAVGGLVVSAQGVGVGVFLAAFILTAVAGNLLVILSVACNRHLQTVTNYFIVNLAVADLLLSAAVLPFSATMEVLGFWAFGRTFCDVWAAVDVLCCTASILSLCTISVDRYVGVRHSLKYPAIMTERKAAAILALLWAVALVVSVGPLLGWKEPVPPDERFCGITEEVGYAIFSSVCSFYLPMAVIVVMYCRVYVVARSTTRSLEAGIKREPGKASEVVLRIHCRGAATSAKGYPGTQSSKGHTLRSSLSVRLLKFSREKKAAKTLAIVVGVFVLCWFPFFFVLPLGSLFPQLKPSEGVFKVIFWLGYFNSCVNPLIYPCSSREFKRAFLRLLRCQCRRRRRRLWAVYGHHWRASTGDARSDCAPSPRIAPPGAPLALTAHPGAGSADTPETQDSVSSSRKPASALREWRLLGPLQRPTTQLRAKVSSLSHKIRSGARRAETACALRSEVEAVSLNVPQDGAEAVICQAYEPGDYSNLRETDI
T1 sequence (P43140 whole entry): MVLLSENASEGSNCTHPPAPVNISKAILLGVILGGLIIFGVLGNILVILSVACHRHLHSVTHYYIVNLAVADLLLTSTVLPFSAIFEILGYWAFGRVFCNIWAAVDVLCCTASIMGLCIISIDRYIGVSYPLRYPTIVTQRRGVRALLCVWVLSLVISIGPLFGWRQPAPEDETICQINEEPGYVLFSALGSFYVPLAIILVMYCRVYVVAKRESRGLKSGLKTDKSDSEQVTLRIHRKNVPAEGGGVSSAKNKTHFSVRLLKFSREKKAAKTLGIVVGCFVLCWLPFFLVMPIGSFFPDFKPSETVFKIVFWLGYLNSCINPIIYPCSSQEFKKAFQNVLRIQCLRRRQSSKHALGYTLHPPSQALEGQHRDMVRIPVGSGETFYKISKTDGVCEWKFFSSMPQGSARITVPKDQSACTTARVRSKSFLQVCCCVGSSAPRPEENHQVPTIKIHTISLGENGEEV
Assay type: tissue-based
Procedure, shortened: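 Rat brain membranes; displacement of [3H]-prazosin at 4–6 concentrations, each point in duplicate. IC50 from displacement curves fitted by nonlinear least-squares regression.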

| Structure (SMILES) | IC50 [µM] |
| --- | --- |
| CS(=O)(=O)Nc1ccc(OC[C@@H](O)CN(CCc2ccc(Cl)c(Cl)c2)Cc2ccccc2O)cc1 | > 10 |
| CS(=O)(=O)Nc1ccc(OC[C@@H](O)CN(CCc2ccc(Cl)c(Cl)c2)Cc2ccccc2F)cc1 | > 10 |
| CN(CCc1ccc(Cl)c(Cl)c1)C[C@H](O)COc1ccc(NS(C)(=O)=O)cc1 | 1.4 |
| CS(=O)(=O)Nc1ccc(OC[C@@H](O)CNCCc2ccc(Cl)cc2)cc1 | 9.5 |
| CS(=O)(=O)Nc1ccc(OC[C@@H](O)CN(CCc2ccc(Cl)c(Cl)c2)Cc2ccc(F)c(F)c2F)cc1 | > 10 |
